The text below walks through data of the EternaBench riboswitch data.

This series has as its system MS2 coat protein. The experiment in a line: apparent Kd, MS2 coat protein; higher = weaker binding; RNA-MaP array; FMN 200 µM where present. The method, boiled down: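 On Illumina sequencing-chip clusters, designs were transcribed by stalled E. coli RNA polymerase and titrated with SNAP-549-labelled MS2 coat protein (0.7 or 1.5 nM, doubling to 3 µM), without and then with constant ligand, in 100 mM Tris-HCl pH 7.5, 80 mM KCl, 4 mM MgCl2, BSA, DTT, yeast tRNA and Tween-20. Apparent Kd is the median of filtered per-cluster curve fits to green signal normalised to red-channel RNA signal and control-cluster median Fmax.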

[1] abbreviates: designed as: OFF switch for flavin mononucleotide, no ligand.
Where [2] appears, read: ligand present: flavin mononucleotide, designed as: OFF switch for flavin mononucleotide.
[3] abbreviates: designed as: ON switch for flavin mononucleotide, no ligand.
[4] abbreviates: ligand present: flavin mononucleotide, designed as: ON switch for flavin mononucleotide.

For the sequence “UGUCAAGCAGGAUAUGCACGUAAUAACAUGAGGAUCACCCAUGUGACCGAUUUAUAUUCUGCAGAAGGGCUUGGUU”, the “apparent Kd” value was determined as 37.8 nM under setting [1] and 140 nM under setting [2].
Regarding “AAGAAAGAAACAUAGGAUAUCAAGGAUAUAACAUGAGGAUCACCCAUGUAAAUACGAAAGUAUAAUGAGAAGGAUGGAUGAUCUUC”, the “apparent Kd” value is, setting by setting: under setting [3], 86.1 nM; under setting [4], 122 nM.
In the same order, the values of “AAGUUAUAUACAUGAGGAUCACCCAUGUCAAAGGGAGUAAUCAGAAGGUACUAUUCAAUAAUUAGUAAGGAUAUGAAUUUUUAG” are 39.5 nM and 30.6 nM.
Regarding “GGUACUCAAAGAGUACUUGGUCGAACAUGAGGAUCACCCAUGUAGGAUAUACAAAGCAAGAAGUAGUAGAAGGACAUGUGCAGC”, the “apparent Kd” value was 12.9 nM under setting [1] and 16.2 nM under setting [2].
Regarding “ACAUGAGGAUCACCCAUGUAUACAUAGGAUAUUGGUGAUCAGGGAUGUUUUACAGGAUAUGUCUGCGAGAAGGAUGCAAGUAGU”, the “apparent Kd” value under setting [3] was determined as 238 nM and the “apparent Kd” value under setting [4] came to 48.3 nM.
With “CUGCGGUAGGAGAAGGACGGCGGGUUCUUUUCGUACAUGAGGAUCACCCAUGUAGGAUAUCCUACCUCAGGCGGCCUACUACAG”, the “apparent Kd” value was determined as 5.89 nM under setting [1] and 7.42 nM under setting [2].
Take “UACAUUACUUAGAAGGGAUAUAUAUAAUUUUAAUCAGGAUAUAGAUACAGUACAACAUGAGGACAUGAGGAUCACCCAUGUAUU”: the “apparent Kd” value reads like this: under setting [3], 31.4 nM; under setting [4], 23.2 nM.
Turning to “ACGCCUCCUGUCAGGAUAUGCAUCGGGCUUCCGCAGCAGAAGGGACAUGAGGAUCACCCAUGUCAAAUAAAAUC”, the “apparent Kd” value runs as follows: under setting [1], 17.6 nM; under setting [2], 58.3 nM.
In the same order, the values of “AUUCCUAAUGUUAGGAUAUGCGACGGGUGACCGUUGCAGAAGGAACAUGAGGAUCACCCAUGUUUAAUAAAAUC” are 17.3 nM and 111 nM.
As for “GAUUCGCGUGAGAAGGACAUGAGGAUCACCCAUGUAGGAUAUCACGGUCCGUAGAGGAUUUCAAACCGUACUGGGUCAUAGUGU”, the “apparent Kd” value is 14.4 nM under setting [3] and 6.56 nM under setting [4].
With “AAAGGACGAUUAGGAUAUUCGGUUCAAGGUAAAGAAGAAGGAAUCGUUCCAUACUUAACAUGAGGAUCACCCAUGUGGGUCUAG”, the “apparent Kd” value was determined as 34.9 nM under setting [1] and 29.5 nM under setting [2].
Regarding “AAUUAACUCACAGGAUAUAGCAGAGGUCGAGUGUACUUACAGGCGACGAGGCUAGAAGGGUGACCACAUGAGGAUCACCCAUGU”, the “apparent Kd” value reads like this: under setting [3], 621 nM; under setting [4], 103 nM.
Take “AGUACUACAGGAUAUACAUGAGUGAUACUCAUAUCCCUUCUACAUGAGGAUCACCCAUGUAGAAGGGUAGUACA”: the “apparent Kd” value reads like this: under setting [1], 15.2 nM; under setting [2], 11.7 nM.
Turning to “CUGUGACGGUGCGCAUGUGGACGGAGAAGGCAGACAUGAGGAUCACCCAUGUGAGCCUGCUAUUCUGAGGAUAUCCGUUCGCAC”, the “apparent Kd” value runs as follows: under setting [1], 31.8 nM; under setting [2], 192 nM.
On to “UUACAGUGCGGGUAGGAUAUGUAGGGUGGUACAUGAGGAUCACCCAUGUAUCCACCCUUCGACCGGCAGAAGGGCCUGUCACUGC”, for which the “apparent Kd” value is 14.3 nM under setting [3] and 14.3 nM under setting [4].
As for “GGGCCGGUGGAGAAGGAGCGUGCGAAACGCAUGCUAGGAUAUCCACAUGAGGAUCACCCAUGUGGGAAUAUCUGGUUUUCACAG”, the “apparent Kd” value runs as follows: under setting [1], 3.85 nM; under setting [2], 4.65 nM.
On to “GAUAGGACAGAGAAGGACAUAGCUAGAGAUACUAGCAUAAGAACUUUCACAUGAGGAUCACCCAUGUAGGAUAUCUGUCCUAUC”, for which the “apparent Kd” value reads like this: under setting [1], 4.96 nM; under setting [2], 5.53 nM.
For the sequence “AGUCGGAGCAGAGGAUAUACAUGAGGAUCACCCAUGUAAUAAAUCCAAGCCUGGAAACAGGCAAUGUAGAAGGCUGCUCCGACA”, the “apparent Kd” value is, setting by setting: under setting [1], 16.8 nM; under setting [2], 78.8 nM.
In the same order, the values of “CCUCUACAUGAGGAUCACCCAUGUGAGGAUAUCUCGGAGCAGCCAAUUAAAGCGCUCCAGAGAAGGCACGUGUA” are 17.9 nM and 25.2 nM.
“UUGCGACAUGAGGAUCACCCAUGUCAGGAUAUAUUGUAGAAACUGGUUGCGACCAGGCGUAGAAGGGACAUGGC”: the “apparent Kd” value is, setting by setting: under setting [1], 28.6 nM; under setting [2], 37.7 nM.
In the same order, the values of “ACUUCUAAGCAGAAGGCAGUCAUAGCAUUCGUCAUGUAGACAUGAGGAUCACCCAUGUAUAGUGCUGAGGAUAUGCUUGGAUAG” are 11.8 nM and 10.7 nM.
As to “GUGCAUUCGUAGAAGGGUGACAUGAGGAUCACCCAUGUGCGCUGGGCUCGGGAGGCAUCAGCGCCACAGGAUAUACGAAGCACC”, the “apparent Kd” value under setting [3] is 66.8 nM and the “apparent Kd” value under setting [4] worked out at 48.6 nM.
“GUGCAUUCGUAGAAGGGUGACAUGAGGAUCACCCAUGUGCGCUGGGCUCGGGAUGCAUCAGCGCCACAGGAUAUACGAAGCACC”: the “apparent Kd” value was 117 nM under setting [3] and 106 nM under setting [4].
In the same order, the values of “GGAGCUACAACCGACGGAUAGAUGCAGGAUAUGCUCACAUGAGGAUCACCCAUGUGCUGAAACUGGCAGAAGGGUAUCACCGCC” are 7.83 nM and 4.59 nM.
With “CUGAGCUGAGGAUAUACAUGAGGAUCACCCAUGUGUUCCAGCUUGGGUACAGGCACAUGUAGAAGGCAGUUCGG”, the “apparent Kd” value is 55.1 nM under setting [1] and 21.4 nM under setting [2].
In the same order, the values of “AAUGUUGAUGUGAGGAUAUACAUAGUUUGACCGUAGUAGAAGGCACAUGAGGAUCACCCAUGUAGAUGUUUGGU” are 12 nM and 24.2 nM.
In the same order, the values of “GCAUGCAAGUAGAAGGUCGGAUAUUUUGAUACCGAAGGAUAUACAGAAUCAUAUCCACAUGAUAACAUGAGGAUCACCCAUGUA” are 21.4 nM and 26.7 nM.
In the same order, the values of “GCGUAAGAAUUAAUUGUGACUGACAGAAGGCAAUAGUAUGUGUCCGACAUGAGGAUCACCCAUGUUGAGGAUAUGUCUUGACGC” are 4.64 nM and 5 nM.
Turning to “AAACCACAUGAGGAUCACCCAUGUGAGGAUAUGAUACUAUGUACUUCGGUACAUAGUAUCAGAAGGCAUAUGAA”, the “apparent Kd” value was found to be 24.6 nM under setting [1] and 25.1 nM under setting [2].
Turning to “ACUUUAUUUGAGAAGGUGAAGUGGAAACAUGAGGAUCACCCAUGUAAUAGGAAGCCUAUUUUUAUCAAGGAUAUCAAAUAAAGA”, the “apparent Kd” value reads like this: under setting [3], 7.89 nM; under setting [4], 7.86 nM.
“AUCGUGCAGCUUUGCUGUACGCGUACAUGAGGAUCACCCAUGUAGGAUAUGGUAGGCAAAGCUUACUAGAAGGAUAUAGUGAUC”: the “apparent Kd” value by setting is: under setting [1], 61.9 nM; under setting [2], 54 nM.
In the same order, the values of “UCGAGGUCAGGAUAUACAUGAGGAUCACCCAUGUUGAGAGAAGGUAGGAAAAGAGUAGGUAGAAGGGACGAGAG” are 33.7 nM and 33.8 nM.
In the same order, the values of “AAAAGGCUAGGAUAUACAUGAGGAUCACCCAUGUGAGGGCACGGCCGGCGCGGGCCCGGUAGAAGGAGUCAAAA” are 18.4 nM and 17.6 nM.
As to “AAAAAAAAAAGACAGGAUAUACAAUAUAUUACAUGAGGAUCACCCAUGUUUUUUUUUUAAUUAAAGUAGAAGGGUCAAAAAAAAAA”, the “apparent Kd” value runs as follows: under setting [3], 52.2 nM; under setting [4], 40 nM.
In the same order, the values of “GUUGUAAUGUCAGGAUAUAUAAUAAGUCAUACAGUAGAAGGGAUAAUUAUACUCAUGUACAUGAGGAUCACCCAUGUUAAAUAG” are 63.6 nM and 37.9 nM.
In the same order, the values of “ACAUGAGGAUCACCCAUGUAGAAUGAAGAAGGUAGAUACUUGAGGCUCACCCAUGUACAUGGGACUAAGGAUAUUCUAAUAAUU” are 42.7 nM and 27.7 nM.

In general, apparent Kd refers to the concentration giving half-maximal binding under the conditions of the assay.
